In ChEMBL document CHEMBL4118253, “Expedient synthesis and biological evaluation of alkenyl acyclic nucleoside phosphonate prodrugs” (Bioorg Med Chem, 2018):

Legend:
[1] = system: Human alphaherpesvirus 1; test: Antiviral activity against Herpes simplex virus 1 KOS infected in HEL cells assessed as inhibition of virus-induced cytopathicity; assay type: functional, organism-based; conditions: Human alphaherpesvirus 1, KOS
[2] = system: Human alphaherpesvirus 2; test: Antiviral activity against Herpes simplex virus 2 G infected in HEL cells assessed as inhibition of virus-induced cytopathicity; assay type: functional, organism-based; conditions: Human alphaherpesvirus 2, strain G
[3] = system: Human alphaherpesvirus 1; test: Antiviral activity against acyclovir-resistant thymidine kinase deficient Herpes simplex virus 1 KOS infected in HEL cells assessed as inhibition of virus-induced cytopathicity; assay type: functional, organism-based; conditions: Human alphaherpesvirus 1, KOS
[4] = system: Vaccinia virus; test: Antiviral activity against Vaccinia virus infected in HEL cells assessed as inhibition of virus-induced cytopathicity; assay type: functional, organism-based; conditions: Orthopoxvirus vaccinia
[5] = system: Human adenovirus 2; test: Antiviral activity against Adenovirus 2 infected in HEL cells assessed as inhibition of virus-induced cytopathicity; assay type: functional, organism-based; conditions: Human mastadenovirus C
[6] = system: Human coronavirus 229E; test: Antiviral activity against Human coronavirus 229E infected in HEL cells assessed as inhibition of virus-induced cytopathicity; assay type: functional, organism-based
[7] = system: Human respirovirus 3; test: Antiviral activity against Parainfluenza virus 3 infected in human HeLa cells assessed as inhibition of virus-induced cytopathicity; assay type: functional, organism-based; conditions: Human respirovirus 3, HeLa
[8] = system: Mammalian orthoreovirus 1; test: Antiviral activity against Reovirus-1 infected in human HeLa cells assessed as inhibition of virus-induced cytopathicity; assay type: functional, organism-based; conditions: Mammalian orthoreovirus 1, HeLa
[9] = system: Vesicular stomatitis virus; test: Antiviral activity against Vesicular stomatitis virus infected in human HeLa cells assessed as inhibition of virus-induced cytopathicity; assay type: functional, organism-based
[10] = system: Respiratory syncytial virus; test: Antiviral activity against Respiratory syncytial virus infected in human HeLa cells assessed as inhibition of virus-induced cytopathicity; assay type: functional, organism-based
[11] = system: Influenza A virus; test: Antiviral activity against Influenza A virus H1N1 infected in MDCK cells assessed as inhibition of virus-induced cytopathicity by MTS assay; assay type: functional, organism-based
[12] = system: Influenza A virus H3N2; test: Antiviral activity against Influenza A virus H3N2 infected in MDCK cells assessed as inhibition of virus-induced cytopathicity by MTS assay; assay type: functional, organism-based
[13] = system: Influenza B virus; test: Antiviral activity against Influenza B virus infected in MDCK cells assessed as inhibition of virus-induced cytopathicity by MTS assay; assay type: functional, organism-based
[14] = system: Human alphaherpesvirus 3; test: Antiviral activity against thymidine kinase expressing Varicella-Zoster virus infected in HEL cells assessed as reduction in virus plaque formation; assay type: functional, organism-based; conditions: Human alphaherpesvirus 3, HEL
[15] = system: Human alphaherpesvirus 3; test: Antiviral activity against thymidine kinase deficient Varicella-Zoster virus infected in HEL cells assessed as reduction in virus plaque formation; assay type: functional, organism-based; conditions: Human alphaherpesvirus 3, HEL
[16] = system: Human betaherpesvirus 5; test: Antiviral activity against Human cytomegalovirus AD169 infected in HEL cells assessed as inhibition of virus-induced cytopathicity; assay type: functional, organism-based; conditions: Human betaherpesvirus 5, AD169, HEL
[17] = system: Human betaherpesvirus 5; test: Antiviral activity against Human cytomegalovirus Davis infected in HEL cells assessed as inhibition of virus-induced cytopathicity; assay type: functional, organism-based; conditions: Human betaherpesvirus 5, Davis
[18] = Cytotoxicity against HEL cells assessed as alteration of cell morphology by microscopic analysis; assay type: cell-based; conditions: human
How it was run: (§1)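 The value is the minimal cytotoxic concentration (MCC), the lowest concentration that causes a microscopically visible change in cell morphology. It was read in the same HEL or Vero cell cultures used for the antiviral tests.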

[19] = system: Sindbis virus; test: Antiviral activity against Sindbis Virus infected in African green monkey Vero cells assessed as inhibition of virus-induced cytopathicity; assay type: functional, organism-based
[20] = system: Coxsackievirus B4; test: Antiviral activity against Coxsackie virus B4 infected in African green monkey Vero cells assessed as inhibition of virus-induced cytopathicity; assay type: functional, organism-based; conditions: Enterovirus B
[21] = system: Punta Toro virus; test: Antiviral activity against Punta Toro virus infected in African green monkey Vero cells assessed as inhibition of virus-induced cytopathicity; assay type: functional, organism-based
[22] = system: Yellow fever virus; test: Antiviral activity against Yellow fever virus infected in African green monkey Vero cells assessed as inhibition of virus-induced cytopathicity; assay type: functional, organism-based
[23] = Cytotoxicity against African green monkey Vero cells assessed as alteration of cell morphology by microscopic analysis; assay type: cell-based; conditions: chlorocebus sabaeus; how it was run: as §1
[24] = Cytotoxicity against human HeLa cells assessed as alteration of cell morphology by microscopic analysis; assay type: cell-based
[25] = Cytotoxicity against MDCK cells assessed as alteration of cell morphology by microscopic analysis; assay type: cell-based, Canis lupus familiaris; conditions: dog
[26] = system: Influenza A virus; test: Antiviral activity against Influenza A virus H1N1 infected in MDCK cells assessed as inhibition of virus-induced visual cytopathicity; assay type: functional, organism-based
[27] = system: Influenza A virus H3N2; test: Antiviral activity against Influenza A virus H3N2 infected in MDCK cells assessed as inhibition of virus-induced visual cytopathicity; assay type: functional, organism-based
[28] = system: Influenza B virus; test: Antiviral activity against Influenza B virus infected in MDCK cells assessed as inhibition of virus-induced visual cytopathicity; assay type: functional, organism-based

Compound	EC50 [3]	EC50 [4]	EC50 [5]	EC50 [7]	EC50 [8]	EC50 [10]	EC50 [11]	EC50 [12]	EC50 [13]	EC50 [15]	EC50 [17]	MCC [18]	EC50 [19]	EC50 [20]	EC50 [21]	MCC [23]	MCC [25]	EC50 [26]	EC50 [27]	EC50 [28]	also measured
C/C(=C\CP(=O)(N[C@@H](C)C(=O)OCc1ccccc1)Oc1cccc2ccccc12)Cn1cc(C)c(=O)[nH]c1=O (some centres not stated)	> 100 µM	> 100 µM	> 100 µM	> 100 µM	> 100 µM	> 100 µM	> 100 µM	> 100 µM	> 100 µM	55.3 µM	> 100 µM	> 100 µM	> 100 µM	> 100 µM	> 100 µM	> 100 µM	> 100 µM	> 100 µM	> 100 µM	> 100 µM	EC50 [1]: > 100 µM; EC50 [2]: > 100 µM; EC50 [6]: > 100 µM; EC50 [9]: > 100 µM; EC50 [14]: 34.2 µM; EC50 [16]: > 100 µM; EC50 [22]: > 100 µM; MCC [24]: > 100 µM
C/C(=C\CP(=O)(N[C@@H](C)C(=O)OCc1ccccc1)Oc1ccccc1)Cn1cc(C)c(=O)[nH]c1=O (some centres not stated)	> 100 µM	> 100 µM	> 100 µM	> 100 µM	> 100 µM	> 100 µM	> 100 µM	> 100 µM	> 100 µM	46.7 µM	> 100 µM	> 100 µM	> 100 µM	> 100 µM	> 100 µM	> 100 µM	> 100 µM	> 100 µM	> 100 µM	> 100 µM	EC50 [1]: > 100 µM; EC50 [2]: > 100 µM; EC50 [6]: > 100 µM; EC50 [9]: > 100 µM; EC50 [14]: 55.7 µM; EC50 [16]: > 100 µM; EC50 [22]: > 100 µM; MCC [24]: > 100 µM
C/C(=C\CP(=O)(N[C@@H](C)C(=O)OC(C)C)Oc1cccc2ccccc12)Cn1cc(C)c(=O)[nH]c1=O (some centres not stated)	> 100 µM	> 100 µM	> 100 µM	> 100 µM	> 100 µM	> 100 µM	> 100 µM	> 100 µM	> 100 µM	> 100 µM	> 100 µM	> 100 µM	> 100 µM	> 100 µM	> 100 µM	≥ 20 µM	> 100 µM	> 100 µM	> 100 µM	> 100 µM	EC50 [1]: > 100 µM; EC50 [2]: > 100 µM; EC50 [6]: > 100 µM; EC50 [9]: > 100 µM; EC50 [16]: > 100 µM; EC50 [22]: > 100 µM; MCC [24]: ≥ 20 µM
C/C(=C/CP(=O)(N[C@@H](C)C(=O)OC(C)C)Oc1cccc2c1CCCC2)Cn1cc(C)c(=O)[nH]c1=O (some centres not stated)	> 100 µM	> 100 µM	> 100 µM	> 100 µM	> 100 µM	> 100 µM	> 100 µM	> 100 µM	> 100 µM	> 20 µM	> 20 µM	100 µM	45 µM	58 µM	45 µM	> 100 µM	100 µM	> 100 µM	> 100 µM	> 100 µM	EC50 [1]: > 100 µM; EC50 [2]: > 100 µM; EC50 [6]: > 100 µM; EC50 [9]: > 100 µM; EC50 [14]: > 20 µM; EC50 [22]: 58 µM; MCC [24]: > 100 µM
C/C(=C\CP(=O)(N[C@@H](C)C(=O)OC(C)C)Oc1ccccc1)Cn1cc(C)c(=O)[nH]c1=O (some centres not stated)	> 100 µM	> 100 µM	> 100 µM	> 100 µM	> 100 µM	> 100 µM	> 100 µM	> 100 µM	> 100 µM	> 100 µM	> 100 µM	> 100 µM	> 100 µM	> 100 µM	> 100 µM	≥ 20 µM	> 100 µM	> 100 µM	> 100 µM	> 100 µM	EC50 [1]: > 100 µM; EC50 [2]: > 100 µM; EC50 [6]: > 100 µM; EC50 [9]: > 100 µM; EC50 [14]: 76.5 µM; EC50 [16]: > 100 µM; EC50 [22]: > 100 µM; MCC [24]: ≥ 20 µM
C/C(=C/CP(=O)(N[C@@H](C)C(=O)OCc1ccccc1)Oc1cccc2c1CCCC2)Cn1cc(C)c(=O)[nH]c1=O (some centres not stated)	> 100 µM	> 100 µM	> 100 µM	> 100 µM	> 100 µM	> 100 µM	> 100 µM	> 100 µM	> 100 µM	65.1 µM	76.5 µM	> 100 µM	> 100 µM	> 100 µM	> 100 µM	≥ 20 µM	> 100 µM	> 100 µM	> 100 µM	> 100 µM	EC50 [1]: > 100 µM; EC50 [2]: > 100 µM; EC50 [6]: > 100 µM; EC50 [9]: > 100 µM; EC50 [14]: 17 µM; EC50 [22]: > 100 µM; MCC [24]: ≥ 20 µM
Nc1nc2c(ncn2COCCO)c(=O)[nH]1 [ACYCLOVIR]	126 µM	> 250 µM	–	–	–	–	–	–	–	–	–	250 to 440 µM	–	–	–	–	–	–	–	–	–
Cc1cn([C@H]2C[C@H](F)[C@@H](CO)O2)c(=O)[nH]c1=O [ALOVUDINE]	–	–	1.2 µM	–	–	–	–	–	–	–	–	> 250 µM	–	–	–	–	–	–	–	–	–
NC12CC3CC(CC(C3)C1)C2 [AMANTADINE]	–	–	–	–	–	–	1.4 µM	1.6 µM	> 100 µM	–	–	–	–	–	–	–	> 100 µM	1.8 µM	2 µM	> 100 µM	–
O=c1[nH]c(=O)n([C@H]2C[C@H](O)[C@@H](CO)O2)cc1/C=C/Br [BRIVUDINE]	–	19 µM	–	–	–	–	–	–	–	0.57 µM	–	250 to 300 µM	–	–	–	–	–	–	–	–	–
Nc1ccn(C[C@@H](CO)OCP(=O)(O)O)c(=O)n1 [CIDOFOVIR]	–	37 µM	22 µM	–	–	–	–	–	–	–	–	> 250 µM	–	–	–	–	–	–	–	–	EC50 [16]: 1.24 µM
Nc1nc2c(ncn2COC(CO)CO)c(=O)[nH]1 [GANCICLOVIR]	–	> 100 µM	–	–	–	–	–	–	–	–	2.29 µM	> 100 µM	–	–	–	–	–	–	–	–	EC50 [16]: 11.4 µM
COc1c(C)c2c(c(O)c1C/C=C(\C)CCC(=O)O)C(=O)OC2 [MYCOPHENOLIC ACID]	–	–	–	0.4 µM	6.8 µM	–	–	–	–	–	–	–	–	> 100 µM	6.1 µM	> 100 µM	–	–	–	–	–
CCOC(=O)C1=C[C@@H](OC(CC)CC)[C@H](NC(C)=O)[C@@H](N)C1 [OSELTAMIVIR]	–	–	–	–	–	–	0.2 µM	> 100 µM	–	–	–	–	–	–	–	–	> 100 µM	1.5 µM	> 100 µM	2.9 µM	–
NC(=O)c1ncn([C@@H]2O[C@H](CO)[C@@H](O)[C@H]2O)n1 [RIBAVIRIN]	–	–	–	95 µM	> 250 µM	25 µM	–	–	–	–	–	–	> 250 µM	> 250 µM	–	> 250 µM	> 100 µM	–	–	–	EC50 [22]: > 250 µM; MCC [24]: > 250 µM
CC(N)C12CC3CC(CC(C3)C1)C2 (configuration not stated) [RIMANTADINE]	–	–	–	–	–	–	> 200 µM	0.7 µM	> 200 µM	–	–	–	–	–	–	–	> 200 µM	> 200 µM	0.4 µM	> 200 µM	–
Nc1ccn([C@H]2CC[C@@H](CO)O2)c(=O)n1 [ZALCITABINE]	–	–	10 µM	–	–	–	–	–	–	–	–	> 250 µM	–	–	–	–	–	–	–	–	–
